Reference: ChEMBL document CHEMBL2177001, “Design, synthesis, and structure-activity relationships of novel pyrazolo[5,1-b]thiazole derivatives as potent and orally active corticotropin-releasing factor 1 receptor antagonists” (J Med Chem, 2012)

Columns and labels:
Liver microsomes = experiment: Intrinsic clearance in human liver microsomes; type: ADME, Microsome
Method in brief: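 Metabolic depletion in pooled human liver microsomes (0.1 mg/mL protein), substrate 0.3 μmol/L, final DMSO 0.01%. Matrix: 100 mmol/L phosphate pH 7.4 with 0.1 mmol/L EDTA. Reaction started with an NADPH-generating system (β-NADP+, G6P, MgCl2, G6PDH) and run at 37 °C for 0 and 15 min. Quenched with acetonitrile/methanol plus internal standard; analysed by LC/MS/MS.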

[1] = Cmax in Sprague-Dawley rat at 10 mg/kg, po; type: ADME, organism-based; design: dose 10 mg/kg, route oral; conditions: in vivo
Method in brief: (§1)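 Fasted male Sprague-Dawley rats, n = 3 per route. IV dose 3 mg/kg from a 3 mg/mL solution in 1% ethanol–0.1 mol/L HCl–glucose. PO dose 10 mg/kg from a 2 mg/mL solution in 5% ethanol–0.1 mol/L HCl–glucose. Jugular blood sampled at 0.083 (iv only), 0.25, 0.5, 1, 2, 4, 6 and 8 h. Plasma deproteinized with acetonitrile plus internal standard, quantified by LC/MS/MS. Mean ± SEM of three animals.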

[2] = AUC in Sprague-Dawley rat at 3 mg/kg, iv; type: ADME, organism-based; design: dose 3 mg/kg, route intravenous; conditions: plasma; method in brief: as §1
[3] = Oral bioavailability in Sprague-Dawley rat at 10 mg/kg; type: ADME, organism-based; conditions: in vivo; method in brief: as §1
[4] = Half life in Sprague-Dawley rat at 3 mg/kg, iv; type: ADME, organism-based; design: dose 3 mg/kg, route intravenous; conditions: in vivo; method in brief: as §1
[5] = Volume of distribution at steady state in Sprague-Dawley rat at 3 mg/kg, iv; type: ADME, organism-based; design: dose 3 mg/kg, route intravenous; conditions: in vivo, read-out: Vdss; method in brief: as §1
[6] = Plasma clearance in Sprague-Dawley rat at 3 mg/kg, iv; type: ADME, organism-based; design: dose 3 mg/kg, route intravenous; method in brief: as §1
[7] = Tmax in Sprague-Dawley rat at 10 mg/kg, po; type: ADME, organism-based; design: dose 10 mg/kg, route oral; conditions: in vivo; method in brief: as §1
[8] = AUC in Sprague-Dawley rat at 10 mg/kg, po; type: ADME, organism-based; design: dose 10 mg/kg, route oral; conditions: plasma; method in brief: as §1

Compound	intrinsic clearance (Liver microsomes) [µL/min/mg]	other results
CCCCN(c1c(OC)nn2c(-c3c(OC)cc(C#N)cc3OC)csc12)C1CCOCC1	150	
COCc1cc(OC)c(-c2csc3c(N(C(C)C)C4CCOCC4)c(OC)nn23)c(OC)c1	670	
CCN(c1c(OC)nn2c(-c3c(OC)cc(COC)cc3OC)csc12)C1CCOCC1	200	
COCc1cc(OC)c(-c2csc3c(N(CC4CC4)C4CCOCC4)c(OC)nn23)c(OC)c1	180	
CCCN(c1c(OC)nn2c(-c3c(OC)cc(COCC)cc3OC)csc12)C1CCOCC1	340	
COCc1cc(OC)c(-c2csc3c(N(CCC4CC4)C4CCOCC4)c(OC)nn23)c(OC)c1	180	
CCCN(c1c(OC)nn2c(-c3c(Cl)cc(COC)cc3OC)csc12)C1CCOCC1	370	
COCc1cc(OC)c(-c2csc3c(N(CC4CC4)CC4(F)CCOCC4)c(OC)nn23)c(OC)c1	550	
CCCN(c1c(OC)nn2c(-c3c(OC)cc(C#N)cc3OC)csc12)C1CCOCC1	150	
CCCCN(c1c(OC)nn2c(-c3c(OC)cc(COCC)cc3OC)csc12)C1CCOCC1	220	Cmax [1]: 540 ng/mL; AUC [2]: 1580 ng·h/mL; bioavailability [3]: 23%; half-life [4]: 5.2 h; Vd [5]: 6.32 L/kg; clearance [6]: 32.2 mL/min/kg; Tmax [7]: 0.5 h; AUC [8]: 1240 ng·h/mL
CCCN(c1c(OC)nn2c(-c3c(OC)cc(COC)cc3OC)csc12)C1CCOCC1	220	
COCc1cc(OC)c(-c2csc3c(N(CC(C)C)C4CCOCC4)c(OC)nn23)c(OC)c1	360	
CCCCN(c1c(OC)nn2c(-c3c(OC)cc(COC)cc3OC)csc12)C1CCOCC1	200	

More lines, main results first:

intrinsic clearance (Liver microsomes) [µL/min/mg]	Compound	other results
960	COCCN(CC1CC1)c1c(OC)nn2c(-c3c(OC)cc(COC)cc3OC)csc12	
550	COCc1cc(OC)c(-c2csc3c(N(CC4CC4)CC4CCCOC4)c(OC)nn23)c(OC)c1 (configuration not stated)	
870	COCc1cc(OC)c(-c2csc3c(N(CC4CC4)CC4CCCCO4)c(OC)nn23)c(OC)c1 (configuration not stated)	
460	COCc1cc(OC)c(-c2csc3c(N(CC4CCOCC4)CC4CC4)c(OC)nn23)c(OC)c1	
1020	COCc1cc(OC)c(-c2csc3c(N(CC4CC4)CC4CCCO4)c(OC)nn23)c(OC)c1 (configuration not stated)	
530	COCc1cc(OC)c(-c2csc3c(N(CC4CC4)CC4CCOC4)c(OC)nn23)c(OC)c1 (configuration not stated)	
